This note sets out measurements from ChEMBL document CHEMBL4024760, “Specific Inhibition of Bacterial β-Glucuronidase by Pyrazolo[4,3-c]quinoline Derivatives via a pH-Dependent Manner To Suppress Chemotherapy-Induced Intestinal Toxicity” (J Med Chem, 2017).

One may read the IC50 as the point on the concentration scale where inhibition reaches its midpoint. Lower therefore signals higher potency.

Some results are limits rather than exact numbers.

One series relates to Escherichia coli. The series can be described thus: Inhibition of N-terminal His-tagged Escherichia coli beta-glucuronidase expressed in Escherichia coli BL21 (DE3) assessed as residual activity using pNPG as substrate at 10 uM preincubated for 30 mins followed by substrate addition measured after 1 hr relative to control. An outline of the steps: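 Purified E. coli βG (20 ng) preincubated with 10 μM compound for 30 min at 37 °C in PBS pH 7.5 with 10% DMSO and 0.05% BSA. pNPG (20 mM stock) then added for 1 h, quenched with 2 N NaOH, and read at OD405. Result given as % activity versus a 10% DMSO control; n = 3.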

The target of the next series is T1, beta-glucuronidase (Homo sapiens, UniProt P08236).
T1 sequence (P08236 whole entry): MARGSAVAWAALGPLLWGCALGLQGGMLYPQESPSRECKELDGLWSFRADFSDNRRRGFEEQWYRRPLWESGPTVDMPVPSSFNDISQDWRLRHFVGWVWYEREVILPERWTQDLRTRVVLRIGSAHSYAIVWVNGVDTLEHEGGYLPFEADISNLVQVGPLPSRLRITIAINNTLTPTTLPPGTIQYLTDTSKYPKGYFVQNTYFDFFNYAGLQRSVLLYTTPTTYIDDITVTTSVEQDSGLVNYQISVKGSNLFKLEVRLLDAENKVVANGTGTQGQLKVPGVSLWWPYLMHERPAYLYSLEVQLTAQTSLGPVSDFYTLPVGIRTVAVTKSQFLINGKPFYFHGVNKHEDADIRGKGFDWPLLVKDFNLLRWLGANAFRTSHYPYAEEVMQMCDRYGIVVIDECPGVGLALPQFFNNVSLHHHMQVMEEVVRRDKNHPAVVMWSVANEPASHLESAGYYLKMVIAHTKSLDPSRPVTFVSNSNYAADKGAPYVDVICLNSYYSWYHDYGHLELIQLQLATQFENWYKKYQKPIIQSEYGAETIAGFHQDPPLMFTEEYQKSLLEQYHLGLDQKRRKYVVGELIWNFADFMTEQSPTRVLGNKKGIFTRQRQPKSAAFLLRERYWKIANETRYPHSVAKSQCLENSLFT
Briefly: Inhibition of N-terminal His-tagged human beta-glucuronidase expressed in Escherichia coli BL21 (DE3) assessed as residual activity using pNPG as substrate at 10 uM preincubated for 30 mins followed by substrate addition measured after 1 hr relative to control. The conditions noted are these: probe pNPG, read-out: Activity.

The nature of series [1]: Inhibition of N-terminal His-tagged Escherichia coli beta-glucuronidase expressed in Escherichia coli BL21 (DE3) using pNPG as substrate preincubated for 30 mins followed by substrate addition measured after 1 hr. Summed up: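 Purified E. coli βG (20 ng) preincubated 30 min at 37 °C with compound (0.64–10 000 nM) in PBS pH 7.5 containing 10% DMSO and 0.05% BSA. pNPG (20 mM stock) then added for 1 h, quenched with 2 N NaOH, and pNP read at 405 nm. IC50 derived from a four-parameter curve fit; SD of n = 3.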

Regarding `Nc1n[nH]c2c1c(N)nc1ccccc12`, in the series with Escherichia coli, the Activity is 86.3%. Further, the activity at 1 h, 10 µM on beta-glucuronidase came out at 83.9%.
In the case of `CC(=O)c1ccc(Nc2nc3ccccc3c3[nH]nc(N)c23)cc1`, the Activity in the series with Escherichia coli came out at 6%. For the same molecule, in series [1], the IC50 came out at 0.133 µM. Besides, the activity at 1 h, 10 µM at beta-glucuronidase came to 83.4%.
Consider `CNC(=S)N/N=C1\C(=O)c2ccccc2-c2occc21`, for which the Activity in the series on Escherichia coli came out at 104%. The activity at 1 h, 10 µM on beta-glucuronidase was determined as 86.8%.
For the molecule `Cc1ccccc1Nc1nc2ccccc2c2[nH]nc(N)c12`, in the series on Escherichia coli, the Activity is 14.8%. Moreover, in series [1], the IC50 worked out at 0.673 µM. Also, the activity at 1 h, 10 µM at beta-glucuronidase was found to be 93.6%.
For `Nc1ccc(Nc2nc3ccccc3c3[nH]nc(N)c23)cc1`, the Activity in the series on Escherichia coli came to 11.3%. In addition, the IC50 in series [1] is 0.598 µM. Besides, the activity at 1 h, 10 µM on beta-glucuronidase was determined as 62.2%.
Taken in the same sequence, the figures for `Cc1cccc2c1nc(Nc1ccc(Cl)cc1)c1c(N)n[nH]c12` were 9.04%, 0.238 µM and 88.3%.
For `CCOC(=O)CSc1nc2ccccc2c2sc(C(=O)OCC)c(N)c12`, the Activity in the series with Escherichia coli is 101%. Moreover, the activity at 1 h, 10 µM on beta-glucuronidase worked out at 108%.
Take `O=C1S/C(=C/c2ccc3cc(F)ccc3n2)C(=O)N1CCN1CCCCC1`: the Activity with Escherichia coli stood at 107%. The activity at 1 h, 10 µM at beta-glucuronidase was found to be 96.5%.
Consider `Nc1n[nH]c2c1c(Nc1ccc(Cl)cc1)nc1cc(F)ccc12`, for which the Activity in the series with Escherichia coli stood at 6.78%. The same molecule gave an IC50 in series [1] of 0.0296 µM. Further, at beta-glucuronidase, the activity at 1 h, 10 µM was determined as 92.8%.
Regarding `Fc1ccc2nc(/C=N/NC3=NCCN3)ccc2c1`, the Activity in the series with Escherichia coli came to 112%. For the same molecule, the activity at 1 h, 10 µM at beta-glucuronidase was 99%.
As for `Nc1n[nH]c2c1c(Nc1ccc(O)cc1)nc1ccccc12`, in the series on Escherichia coli, the Activity stood at 8.67%. In addition, inhibition in series [1] was half-maximal at 0.626 µM (IC50). The activity at 1 h, 10 µM at beta-glucuronidase came out at 106%.
Taken in the same sequence, the figures for `O=C(O)[C@@H](O)[C@H]1OC(=O)[C@H](O)[C@H]1O` [D-SACCHARIC ACID 1,4-LACTONE] were 75.7%, above 10 µM and 33.5%.
Regarding `COc1cc(C(=O)C2CC2c2ccc3ccccc3n2)cc(OC)c1OC` (centres undefined), the Activity in the series with Escherichia coli worked out at 112%. Besides, at beta-glucuronidase, the activity at 1 h, 10 µM is 85.4%.
`O=C(O)CN1C(=O)S/C(=C/c2ccc3cc(F)ccc3n2)C1=O`: the Activity in the series on Escherichia coli came to 109%. Also, on beta-glucuronidase, the activity at 1 h, 10 µM came to 85.9%.
With `CCOc1ccc(NC(=S)N(CCO)Cc2cc3cc(C)cc(C)c3[nH]c2=O)cc1`, the Activity in the series on Escherichia coli amounted to 8.83%. The 50% inhibitory concentration (IC50) in series [1] is 0.846 µM.
`Nc1n[nH]c2c1c(Nc1ccccc1)nc1ccccc12`: in the series with Escherichia coli, the Activity worked out at 2.33%. For the same molecule, the activity at 1 h, 10 µM on beta-glucuronidase was 106%.
For the molecule `Nc1n[nH]c2c1c(Nc1ccc([N+](=O)[O-])cc1)nc1ccccc12`, the Activity in the series on Escherichia coli came to 46.5%. In addition, the half-maximal inhibitory concentration (IC50) in series [1] is 9.2 µM. In addition, the activity at 1 h, 10 µM on beta-glucuronidase is 90.9%.
The matching figures for `Nc1n[nH]c2c1c(Nc1ccccc1Cl)nc1ccccc12`: 10.3%, 0.281 µM and 79.8%.
The matching figures for `Nc1n[nH]c2c1c(Nc1cccc(O)c1)nc1ccccc12`: 6%, 0.884 µM and 78.3%.
For the molecule `Nc1n[nH]c2c1c(O)nc1ccccc12`, the Activity in the series with Escherichia coli amounted to 99%. Also, the activity at 1 h, 10 µM on beta-glucuronidase stood at 83%.
The matching figures for `O=C1c2ccccc2-c2c(N3CCC(O)CC3)nc3ccccc3c21`: 74.9% and 80.6%.
For the molecule `Cc1cccc(Nc2nc3ccccc3c3[nH]nc(N)c23)c1`, the Activity with Escherichia coli was 80.7%. For the same molecule, the IC50 in series [1] is above 10 µM. The activity at 1 h, 10 µM at beta-glucuronidase came out at 86.5%.
As for `CCOC(=O)CN1C(=O)S/C(=C/c2ccc3cc(F)ccc3n2)C1=O`, the Activity in the series with Escherichia coli was 111%. The activity at 1 h, 10 µM on beta-glucuronidase was found to be 87.9%.
The matching figures for `COc1ccc(-c2nc3c4ccoc4c4ccccc4c3[nH]2)cc1`: 112% and 85.4%.
Taken in the same sequence, the figures for `Fc1ccc(-c2cc(-c3ccc4cc(F)ccc4n3)nn2-c2ccccc2)cc1` were 114% and 82.2%.
On to `COc1ccc(-c2cc3ccccc3nc2C2CC(c3cc(OC)c(OC)c(OC)c3)=NN2C(N)=S)cc1` (centres undefined), for which the Activity in the series on Escherichia coli is 114%. At beta-glucuronidase, the activity at 1 h, 10 µM turned out to be 89.5%.
With `NC(=S)N/N=C/c1ccc2cc(F)ccc2n1`, the Activity with Escherichia coli turned out to be 112%. The activity at 1 h, 10 µM on beta-glucuronidase was 78.5%.
In the case of `Cc1ccc(Nc2nc3c(C)cccc3c3[nH]nc(N)c23)cc1`, in the series on Escherichia coli, the Activity was determined as 6.8%. The molecule also had a concentration for half-maximal inhibition (IC50) in series [1] of 0.0247 µM. In addition, at beta-glucuronidase, the activity at 1 h, 10 µM came to 85.7%.
For `CCN(CC)CCNC(=O)c1ccc(/N=C2/c3ccccc3C(=O)c3c2ccn3Cc2ccccc2)cc1`, in the series on Escherichia coli, the Activity turned out to be 87.4%. The activity at 1 h, 10 µM on beta-glucuronidase was determined as 86.9%.
Turning to `COc1cc(/C=C2\CN(C(=O)CN(C)C)C/C(=C\c3cc(OC)c(OC)c(OC)c3)C2=O)cc(OC)c1OC`, the Activity in the series on Escherichia coli stood at 34.1%. Also, at beta-glucuronidase, the activity at 1 h, 10 µM amounted to 92.4%.
The matching figures for `Nc1n[nH]c2c1cnc1ccccc12`: 99.3% and 79.4%.
Take `c1ccc2c(c1)c1nonc1c1ccoc21`: the Activity in the series with Escherichia coli came out at 111%. In addition, the activity at 1 h, 10 µM on beta-glucuronidase is 82.7%.
Taken in the same sequence, the figures for `O=C1S/C(=C/c2ccc3cc(F)ccc3n2)C(=O)N1CCN1CCCC1` were 99.2% and 102%.
The matching figures for `Cc1cc2c(n1CCCN(C)CCCn1c(C)cc3c1C(=O)c1ccccc1C3=O)C(=O)c1ccccc1C2=O`: 73.5% and 79.8%.
Turning to `Fc1ccc(-c2cc(-c3ccc4cc(F)ccc4n3)n(-c3ccccc3)n2)cc1`, in the series with Escherichia coli, the Activity is 113%. For the same molecule, on beta-glucuronidase, the activity at 1 h, 10 µM was 88.9%.
The matching figures for `O=C1NC(=O)/C(=C\c2ccc3cc(F)ccc3n2)S1`: 115% and 88.9%.
For the molecule `COc1ccc(-c2cc3cc(F)ccc3nc2/C=C2\SC(=O)NC2=O)cc1`, in the series on Escherichia coli, the Activity turned out to be 99.1%. Also, the activity at 1 h, 10 µM at beta-glucuronidase was 84.6%.
Regarding `Nc1n[nH]c2c1c(Nc1ccc(C(F)(F)F)cc1)nc1ccccc12`, in the series with Escherichia coli, the Activity was found to be 5.66%. In series [1], this molecule returned an IC50 of 0.0982 µM. Besides, the activity at 1 h, 10 µM at beta-glucuronidase was found to be 101%.
`CCOc1nc2ccccc2c2[nH]nc(N)c12`: the Activity in the series on Escherichia coli was determined as 102%. In addition, the activity at 1 h, 10 µM on beta-glucuronidase came to 80.5%.
For `Nc1n[nH]c2c1c(Nc1cccc(Cl)c1)nc1ccccc12`, in the series on Escherichia coli, the Activity came to 14.9%. The molecule further displayed an IC50 in series [1] of 0.308 µM. In addition, the activity at 1 h, 10 µM at beta-glucuronidase is 94.1%.
Taken in the same sequence, the figures for `Nc1n[nH]c2c1c(Nc1ccc(C(=O)O)cc1)nc1ccccc12` were 19%, 0.154 µM and 102%.
Taken in the same sequence, the figures for `Nc1n[nH]c2c1c(Nc1ccccc1O)nc1ccccc12` were 12%, 0.613 µM and 85.6%.
As for `COc1cc(/C=C2\CNC/C(=C\c3cc(OC)c(OC)c(OC)c3)C2=O)cc(OC)c1OC`, in the series on Escherichia coli, the Activity was 111%. The activity at 1 h, 10 µM at beta-glucuronidase worked out at 107%.
For the molecule `CN(C)CCCN1C(=O)S/C(=C/c2ccc3cc(F)ccc3n2)C1=O`, in the series with Escherichia coli, the Activity amounted to 112%. Further, the activity at 1 h, 10 µM at beta-glucuronidase was 80.2%.
